For nine compounds, pA2 results are on record in ChEMBL document CHEMBL1124301, “Enantioselectivity of muscarinic antagonists. 2,2-Dicyclohexyl-5-[(dimethylamino)methyl]-1,3-oxathiolane methiodides and related 3-oxides” (J Med Chem, 1988).

In test [1] the target is Muscarinic acetylcholine receptor. The experiment in a line: Antagonist activity against Muscarinic acetylcholine receptor of rat bladder. It is filed as functional. In a few lines:
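Longitudinal bladder strip (2 mm wide, urethra to apex) in PSS at 37 °C, recorded isometrically, equilibrated 30 min. Carbachol dose-response curves run at 30-min intervals, with the second taken as control. After 30 min antagonist incubation, the curve was repeated.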

Test [2] shares this target. The experiment in a line: Antagonist activity against Muscarinic acetylcholine receptor of guinea pig heart. It is filed as functional, Cavia porcellus.
Test [3] shares this target. The experiment in a line: Antagonist activity against Muscarinic acetylcholine receptor of guinea pig ileum. The class given is functional, tissue-based, Cavia porcellus.
Test [4] shares this target. The experiment in a line: Antagonist activity against Muscarinic acetylcholine receptor of guinea pig heart. The class given is functional, Cavia porcellus.

SMILES strings stand for the structures. “And” between values parts separate entries of the source, which are not always exact repeats. Equal values may be shown once.

By pA2 is commonly meant the negative logarithm of the molar antagonist concentration that doubles the agonist concentration needed for the same response. Turning to `C[N+](C)(C)C[C@@H]1C[S@+]([O-])C(C2CCCCC2)(C2CCCCC2)O1.[I-]` (racemic), the pA2 in test [1] is 5.99; in test [2] it was 6.27 and 6.06; in test [3], 6.4.

Regarding `C[N+](C)(C)C[C@@H]1C[S@@+]([O-])C(C2CCCCC2)(C2CCCCC2)O1.[I-]` (racemic), the pA2 in test [1] is 6.03; in test [2], 6.77 and 6.63; in test [3], 6.24.

On to `C[N+](C)(C)C[C@@H]1C[S@@+]([O-])C(C2CCCCC2)(C2CCCCC2)O1.[I-]` (stereo in doubt; (-)-4), for which the pA2 in test [1] is 6.36; in test [2] it was 6.79 and 6.65; in test [3], 6.69.

`C[N+](C)(C)C[C@@H]1CSC(C2CCCCC2)(C2CCCCC2)O1.[I-]` (racemic): the pA2 in test [1] was found to be 6.26; in test [2], 6.38; in test [3], 6.95; in test [4] it was 6.12.

With `C[N+](C)(C)C[C@@H]1C[S@@+]([O-])C(C2CCCCC2)(C2CCCCC2)O1.[I-]` (stereo in doubt; (+)-4), the pA2 in test [1] is 5.51; in test [2] it was 5.55 and 5.4; in test [3], 5.81.

Consider `C[N+](C)(C)C[C@@H]1C[S@+]([O-])C(C2CCCCC2)(C2CCCCC2)O1.[I-]` (stereo in doubt; (-)-6), for which the pA2 in test [1] was 5.48; in test [2], 5.61 and 5.59; in test [3] it was 5.92.

Turning to `C[N+](C)(C)C[C@@H]1C[S@+]([O-])C(C2CCCCC2)(C2CCCCC2)O1.[I-]` (stereo in doubt; (+)-6), the pA2 in test [1] is 6.27; in test [2] it was 6.45 and 6.31; in test [3] it was 6.32.

In the case of `C[N+](C)(C)C[C@@H]1CSC(C2CCCCC2)(C2CCCCC2)O1.[I-]` (stereo in doubt; (-)-2), the pA2 in test [1] is 6.34; in test [2] it was 6.02 and 6.05; in test [3] it was 6.92.

As for `C[N+](C)(C)C[C@@H]1CSC(C2CCCCC2)(C2CCCCC2)O1.[I-]` (stereo in doubt; (+)-2), the pA2 in test [1] is 6.28; in test [2], 6.37 and 6.42; in test [3] it was 6.98.
